Source: PubChem BioAssay (The Scripps Research Institute Molecular Screening Center)
TCR-CD3 inh = inhibitors of human TCR-CD3 interaction, primary screen, biochemical, fluorescence, TAMRA-labeled TCR probe | inhibition, % at 9.4 µM | 360,000 compounds, 0.37% hits;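 note: recombinant mutant TCR 2C K166C tagged with TAMRA read by polarization; 0% = receptor in buffer alone and 100% = receptor with positive control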
rCAG RNA binder = binders of r(CAG) RNA repeats, primary screen, biochemical, fluorescence; r(CAG) RNA repeat, TO-PRO-1 dye displacement fluorescence; inhibition, % at 3 µM; 370,000 compounds, 1.3% hits; AID 651821, 2012;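 active = inhibition above the plate cutoff, the mean of all test compounds on that plate plus 3 SD, cut at about 35% in these data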;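 note: 0% = DMSO alone and 100% = 100 µM mitoxantrone as full dye displacement; higher means more dye released from RNA so lower well fluorescence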
PRMT1 inh = PRMT1 methyltransferase inhibitors, primary screen, biochemical, fluorescence polarization; Protein arginine N-methyltransferase 1 (Homo sapiens), Q99873; recombinant PRMT1, activity-based probe fluorescence polarization; inhibition, % at 2.79 µM; 370,000 compounds, 1.3% hits; AID 652257, 2013;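 active = inhibition above about 21% made by adding two undisclosed values, limit read from the data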
Target sequence (Q99873 whole entry, looked up): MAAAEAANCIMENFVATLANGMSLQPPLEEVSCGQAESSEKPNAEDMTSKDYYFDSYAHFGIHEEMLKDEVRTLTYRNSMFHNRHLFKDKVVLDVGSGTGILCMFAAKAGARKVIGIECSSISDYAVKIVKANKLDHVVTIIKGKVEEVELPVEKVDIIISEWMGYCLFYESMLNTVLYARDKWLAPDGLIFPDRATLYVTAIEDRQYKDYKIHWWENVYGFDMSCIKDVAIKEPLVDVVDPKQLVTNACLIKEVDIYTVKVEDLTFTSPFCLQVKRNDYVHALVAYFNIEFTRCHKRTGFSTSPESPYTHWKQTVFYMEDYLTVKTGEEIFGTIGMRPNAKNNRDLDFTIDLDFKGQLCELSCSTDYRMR
SIAE primary = human SIAE inhibitors, primary screen, biochemical, fluorescence polarization, FP-Rh probe, 1536-well HTS | AID 1053197, 2014 | 370,000 compounds, 0.69% hits | inhibition, % at 9.66 µM | SIAE FP-Rh probe binding | Sialate O-acetylesterase (Homo sapiens), Q9HAT2;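 active = inhibition above a cutoff: mean of compounds within the control limits plus 3 SD of those, cut at about 17% in these data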;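 note: 0% = plate median of compound wells and 100% = probe without SIAE protein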
mABHD4 FP = ABHD4 inhibitors, primary screen, biochemical, fluorescence polarization, mouse; (Lyso)-N-acylphosphatidylethanolamine lipase (Mus musculus), Q8VD66; purified mABHD4, FP-Rh probe fluorescence polarization; inhibition, % at 8.92 µM; 370,000 compounds, 0.54% hits;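 active = inhibition exceeding the mean over every tested compound plus 3 SD, cut at about 30% in these data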;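 note: 0% = plate median of compound wells and 100% = S159A mutant with DMSO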
Target sequence (Q8VD66 whole entry, looked up): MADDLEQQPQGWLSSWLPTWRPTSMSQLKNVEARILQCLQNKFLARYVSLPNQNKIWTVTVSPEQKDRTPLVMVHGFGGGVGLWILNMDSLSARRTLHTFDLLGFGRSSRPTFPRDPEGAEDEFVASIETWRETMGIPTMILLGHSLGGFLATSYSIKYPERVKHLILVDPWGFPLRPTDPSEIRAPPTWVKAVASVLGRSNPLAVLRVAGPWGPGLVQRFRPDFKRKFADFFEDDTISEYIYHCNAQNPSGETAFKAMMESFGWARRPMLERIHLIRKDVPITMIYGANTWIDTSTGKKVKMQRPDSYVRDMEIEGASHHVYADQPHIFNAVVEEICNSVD
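Test system: mouse ABHD4 enzyme, wild type. Reagent: FP-Rh fluorescent activity-based probe, added after compound pre-incubation. Timing: pre-incubation 45 min, probe exposure 60 min, at 25 °C. Technique: FP readout, ex 525 nm / em 598 nm. Benchmarks: high control S159A mutant with DMSO, low control median of compound wells.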
BSA TAMRA ctr = compounds interfering with TAMRA-BSA probe, counter-screen for TCR-CD3 interaction inhibitor project, biochemical, fluorescence, TAMRA-labeled BSA. TAMRA-labeled BSA probe fluorescence counterscreen. inhibition, % at 9.4 µM. AID 652035, 2013. shares compounds with TCR-CD3 inh. 1,200 compounds, 10% hits; in the data active = inhibition above about 23%;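 note: 0% = buffer low control and 100% = reference high control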
TCR-CD3 inh conf = TCR-CD3 interaction inhibitors, retest, confirmation, biochemical, fluorescence, TAMRA-labeled TCR probe; shares compounds with TCR-CD3 inh; TAMRA-labeled TCR probe fluorescence binding assay; inhibition, % at 9.4 µM; 1,200 compounds, 48% hits
rCAG binder conf = small molecules binding CAG repeat RNA – biochemical, fluorescence, confirmation. r(CAG) RNA repeat, TO-PRO-1 dye displacement fluorescence. shares compounds with rCAG RNA binder. inhibition, % at 3 µM. 4,300 compounds, 70% hits;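 active = inhibition above a per-plate cutoff, the mean inhibition of sample wells plus 3 SD, cut at about 35% in these data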;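 note: loss of TO-PRO-1 fluorescence as compound displaces dye from 1x1 AA loop RNA; 0% = DMSO only wells and 100% = 100 µM mitoxantrone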
dCAG dye counter = displacement of TO-PRO-1 from CAG DNA duplex, counter-screen for rCAG RNA repeat binder project, biochemical, fluorescence, TO-PRO-1 dye, d(CAG) DNA oligo; AID 652068, 2013; d(CAG) DNA oligo TO-PRO-1 dye displacement; 4,300 compounds, 94% hits; inhibition, % at 3 µM; shares compounds with rCAG RNA binder;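 active = inhibition above its plate's cutoff, the mean test-well inhibition plus 3 SD, cut at about 4.8% in these data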;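 note: 0% = DNA dye mix with DMSO and 100% = 100 µM mitoxantrone; hits displace the dye from DNA and so lower well fluorescence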
DNA CAG DR = inhibitors of DNA CAG/GTC TO-PRO-1 complex, dose response, counter-screen for rCAG RNA repeat binder project, biochemical, fluorescence, TO-PRO-1 dye; 250 compounds, 20% hits; shares compounds with rCAG RNA binder; DNA CAG/GTC duplex TO-PRO-1 dye displacement fluorescence; IC50, µM; AID 686960, 2013; in the data active = IC50 below about 10 µM
PRMT1 confirm = PRMT1 methyltransferase inhibitors, confirmation, biochemical, fluorescence polarization, triplicate | shares compounds with PRMT1 inh | recombinant His-PRMT1, activity-based probe fluorescence polarization | 3,300 compounds, 42% hits | inhibition, % at 2.79 µM;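 active = mean inhibition across replicates above the hit cutoff derived for the earlier primary screen, cut at about 22% in these data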
mABHD4 conf = ABHD4 inhibitors, retest, confirmation, biochemical, fluorescence polarization, mouse; inhibition, % at 8.92 µM; shares compounds with mABHD4 FP; purified mABHD4, FP-Rh probe fluorescence polarization; 1,800 compounds, 55% hits;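 active = mean inhibition across replicates above the hit cutoff set in the primary screen, cut at about 30% in these data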;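 note: 0% = wild-type ABHD4 with DMSO and 100% = catalytically dead S159A mutant with DMSO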
Numbers without * were called inactive; i = inactive; nt = no result given. An excerpt weighted towards active compounds, which were near 3.3% of everything screened. Cut-off read from the data, not from the text of the source, unless noted: active = inhibition above about 19%; inactive = the rest.

SMILES | TCR-CD3 inh | rCAG RNA binder | PRMT1 inh | SIAE primary | mABHD4 FP | BSA TAMRA ctr | TCR-CD3 inh conf | PRMT1 confirm | others
O=C(O)c1cccc2c1C(=O)c1ccc(-c3ccc(F)cc3F)cc1S2(=O)=O | -6 | 22 | 7 | 0 | -3 | nt | nt | nt
COCCCNC(=O)CSc1nc2c(sc(=S)n2-c2cc(Cl)ccc2OC)c(=O)[nH]1 | -8 | 21 | 4 | -12 | 3 | nt | nt | nt
O=[n+]1c2c(n([O-])c3cc(F)c(N4CCCC4)cc31)CCCC2 | 23* | -71 | 46* | -2 | 3 | 30* | 28* | 48*
O=C(O)C1CSC(c2ccco2)N1 (stereo unspecified) | 21* | 21 | 27* | 7 | 15 | -3 | 17 | 32*
CN(C)c1ccccc1-c1cc(NC=O)c2ncc(-c3cccc(C(F)(F)F)c3)n2c1 | 37* | -31 | 135* | 31* | 73* | 9 | 12 | 25*
CCN(CC)S(=O)(=O)c1ccc(N2CCOCC2)c(NC(=O)C2CC2)c1 | 3 | -3 | 3 | -12 | 1 | nt | nt | nt
CSc1nc(NCCOCCO)c2sc3nc(-c4ccco4)c4c(c3c2n1)CCC4 | 20* | 52* | 41* | 7 | 8 | -3 | 0 | 24* | rCAG binder conf=38*;dCAG dye counter=18*;DNA CAG DR=i
COC(=O)c1cc(-c2cc(F)cc(OC)c2)c(=O)n2c1CCC2 | nt | 0 | -4 | 6 | 1 | nt | nt | nt
COC(=O)CCC(=O)Nc1ccc(S(=O)(=O)Nc2cc(OC)nc(OC)n2)cc1 | 0 | 0 | 1 | -7 | 4 | nt | nt | nt
Cc1nc(S/C(=C\c2ccc(-c3ccc(C(=O)O)c(Cl)c3)o2)C(=O)O)n[nH]1 | 65* | 36* | 33* | 4 | 39* | 2 | 67* | 39* | rCAG binder conf=50*;dCAG dye counter=16*;mABHD4 conf=54*
C#CCN1c2ccccc2Sc2cccnc21 | 47* | -126 | 63* | 8 | 5 | 2 | 2 | 13
O=C(O)c1cc(O)c2c(c1)[C@@H]([C@H]1c3cc(C(=O)O)cc(O)c3C(=O)c3c(O[C@@H]4O[C@H](CO)[C@@H](O)[C@H](O)[C@H]4O)cccc31)c1cccc(OC3O[C@H](CO)[C@@H](O)[C@H](O)[C@H]3O)c1C2=O (stereo partly specified) | 153* | 100* | 32* | 68* | 27 | -13 | 109* | 13 | rCAG binder conf=86*;dCAG dye counter=52*
FC(F)(F)c1ccccc1Cc1c(-c2cccc(Br)c2)nc2ccc(Br)cn12 | 0 | 19 | -3 | -7 | -2 | nt | nt | nt
N#C/C(=C\c1ccc(O)c(O)c1)C(=O)c1ccc(O)c(O)c1 | 23* | 31 | 35* | 11 | 24 | 12 | 72* | 19
O=C1N/C(=N/S(=O)(=O)c2ccccc2)S/C1=C/c1cccnc1 | 3 | 14 | 5 | 4 | 2 | nt | nt | nt
Cc1cccc(C)c1NC(=O)COC(=O)c1c2c(nc3ccccc13)/C(=C\c1ccc3c(c1)OCO3)CCC2 | 58* | i | 145* | 22* | 26 | 49* | 30* | 5
CCOC(=O)c1ccccc1NS(=O)(=O)c1ccc(OCC)cc1 | 5 | -3 | 0 | 1 | -5 | nt | nt | nt
CC1(C)OC(=O)C(=Cc2ccc(-c3ccc(S(N)(=O)=O)cc3)o2)C(=O)O1 | 3 | 5 | 5 | -4 | 3 | nt | nt | nt
O=C(Nc1ccc(OC(F)(F)F)cc1)Nc1c(-c2ccc(C(F)(F)F)cc2)nc2ncccn12 | nt | 5 | -10 | 3 | 1 | nt | nt | nt
c1coc(-c2ccc3nncn3c2)c1 | 35* | 47* | 43* | 12 | 23 | -3 | 30* | 39* | rCAG binder conf=46*;dCAG dye counter=18*;DNA CAG DR=i
CCOc1ccc(/C=C(\C(=O)O)c2ccc(S(=O)(=O)N3CCOCC3)s2)cc1OC | -6 | 10 | 1 | -7 | -9 | nt | nt | nt
COC(=O)[C@H]1C[C@@]2(C)c3ccccc3N(S(=O)(=O)c3ccccc3)[C@H]2N1 | nt | 5 | -6 | 0 | 1 | nt | nt | nt
CC(C)c1nnc(NC(=O)CCC(=O)NCc2ccccc2Cl)s1 | 10 | -2 | 2 | -1 | -1 | nt | nt | nt
O=C(O)c1cc(N2N=C(C(F)(F)F)/C(=C/C=C/c3ccco3)C2=O)ccc1Cl | 26* | 89* | 70* | 5 | 58* | 13 | 34* | 54* | rCAG binder conf=93*;dCAG dye counter=76*
N#Cc1c(N(CCO)CCO)nc(N)c2c(N)nc3c(c12)CC(=O)N3CC1CCCO1 (stereo unspecified) | 25* | 35* | 30* | 0 | 8 | 7 | 7 | 14 | rCAG binder conf=10;dCAG dye counter=5.7*
SMILES | TCR-CD3 inh | rCAG RNA binder | PRMT1 inh | SIAE primary | mABHD4 FP | BSA TAMRA ctr | TCR-CD3 inh conf | PRMT1 confirm | others
COc1cccc(N2CCN(CC(=O)NCc3cccc(OC)c3OC)CC2)c1 | nt | -2 | 1 | -2 | 0 | nt | nt | nt
COc1cc(OC)c2cc(C(=O)N/N=C/c3cccc(OC)c3O)[nH]c2c1 | 24* | 14 | -3 | 12 | 32* | -11 | 7 | nt | mABHD4 conf=58*
CCCCCCCCNCCS(=O)(=O)NCCCCCCCC | -3 | -2 | 1 | 1 | 12 | nt | nt | nt
N#Cc1ccc(/C=C2\CC3(OC(=O)C4CCCCC4)CCCN2C3)cc1 (stereo unspecified) | nt | 4 | -1 | -1 | 4 | nt | nt | nt
NC(=O)c1sc2nc(-c3ccco3)ccc2c1N | 20* | 16 | 51* | 0 | 25 | -6 | 2 | 17
O=[n+]1c2c(n([O-])c3cc(F)c(N4CCCC4)cc31)CCC2 | 25* | -70 | 35* | -9 | 9 | 29* | 28* | 47*
